A selection: hits, their analogues and other compounds. The true share with any hit is near 2.2%.
GRK2 aptamer HTS – human GRK2 inhibition via aptamer displacement; P25098; bead flow cytometry, FAM-aptamer displacement from GRK2; inhibition of aptamer binding, % at 10 µM; 0.59% of 330,000 active;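 active = inhibition of aptamer binding above 40%, roughly 3 SD of noise, on plates passing a quality check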;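 note: median bead fluorescence of bound FAM aptamer so fluorescent compounds give negative values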
DNMT1 block – inhibitors of human DNMT1; P26358; inhibition (reported as % activation of signal), % at 10 µM; AID 588458; DNMT1 molecular beacon, Hinp1I cleavage, fluorescence; 0.83% of 360,000 active; in the data active = inhibition above about 50%
Scp1 inh – inhibitors of human Scp-1 phosphatase. Q9GZU7. Recombinant Scp1, phosphopeptide, malachite green phosphate absorbance. inhibition, % at 20 µM. 0.88% of 340,000 active;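 active = inhibition above about 50% at 20 µM, limit read from the data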;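 note: plate controls were DMSO wells with enzyme for no effect and wells lacking enzyme for full effect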
Target sequence (Q9GZU7 76-261 limits assumed): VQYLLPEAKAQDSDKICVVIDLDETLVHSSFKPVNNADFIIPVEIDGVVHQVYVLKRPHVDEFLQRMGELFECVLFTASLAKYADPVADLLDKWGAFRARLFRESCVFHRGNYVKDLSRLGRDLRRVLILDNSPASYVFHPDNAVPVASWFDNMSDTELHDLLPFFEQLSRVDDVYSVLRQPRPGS
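Test system: SCP-1 phosphatase catalytic domain, residues 76-261 | Compound dosing: One concentration, 20 µM, with 1.0% DMSO | Schedule: 45 min room-temperature reaction, 5 min colour, 30 min stabiliser | Detection: Absorbance at 630 nm | Read-out basis: % inhibition of SCP-1 phosphate liberation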
LMPTP inh – blocks human LMPTP phosphatase; inhibition, % at 20 µM; 0.22% of 360,000 active; P24666; AID 651560; recombinant LMPTP-A, OMFP fluorogenic substrate, fluorescence intensity;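 active = compounds that cut the enzyme signal by at least half of the control window in the single-dose screen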;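 note: plate controls were DMSO wells with enzyme plus substrate for no effect and substrate without enzyme for full effect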
Target sequence (P24666 whole entry, looked up): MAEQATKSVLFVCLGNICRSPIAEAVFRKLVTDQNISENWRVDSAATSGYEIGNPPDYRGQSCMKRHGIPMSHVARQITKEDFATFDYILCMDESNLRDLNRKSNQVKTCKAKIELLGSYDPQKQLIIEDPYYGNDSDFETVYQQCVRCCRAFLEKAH
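Test system: LMPTP-A phosphatase enzyme; input: 0.625 nM LMPTP-A final; reagent: OMFP substrate, 400 µM final; compound dosing: 20 µM single dose, 3% DMSO; incubation: 50 min dark incubation at room temperature; measured by: endpoint fluorescence intensity from OMFP dephosphorylation; measure: % inhibition relative to no-enzyme and uninhibited control wells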
SUMO1-SIM PPI – alters human SUMO1 binding to SIM partners; P63165; SUMO1 binding to a labelled peptide, TR-FRET, 1 h; inhibition, % at 20 µM; 0.33% of 360,000 active; AID 602429; in the data active = inhibition above about 37%
Target sequence (P63165 whole entry, looked up): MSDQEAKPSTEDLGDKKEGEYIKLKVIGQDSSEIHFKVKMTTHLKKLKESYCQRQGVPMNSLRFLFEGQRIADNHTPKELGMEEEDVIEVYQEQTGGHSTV
STEP block – blocks human striatal-enriched tyrosine phosphatase; P54829; recombinant STEP, OMFP fluorogenic substrate, fluorescence; inhibition, % at 20 µM; 0.25% of 360,000 active;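 active = inhibition at 20 µM, scaled per plate between control wells, above about 37%, limit read from the data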;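 note: 0% = DMSO with enzyme and substrate and 100% = substrate only without enzyme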
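medium = Bis-Tris buffer pH 6.0, 2.5 mM DTT, 0.005% Tween 20 | test system = STEP (striatal-enriched tyrosine phosphatase) enzyme, cell-free | measure = normalized % inhibition | compound dosing = 20 µM, 1% DMSO | also added = 25 µM OMFP | schedule = reaction 20 min, ambient temperature | measured by = fluorescence read at 480 nm ex / 540 nm em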
Scp-1 conf – confirmation of human Scp-1 phosphatase inhibitors. shares compounds with Scp1 inh. recombinant SCP-1 catalytic domain, phosphate release, malachite green absorbance. inhibition, % at 20 µM. 61% of 2,500 active. AID 540281;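 note: plate controls were DMSO with enzyme for no effect and buffer wells lacking enzyme for full effect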
MG interference – colorimetric interference in Scp-1 counter-screen | shares compounds with Scp1 inh | Colorimetric interference counterscreen, malachite green absorbance 630 nm | apparent inhibition (interference), % at 20 µM | 2,500 tested, under 10 active;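 note: compounds added after enzyme reaction finished so only phosphate colour detection is probed; plate controls were DMSO wells with completed Scp-1 reaction for no effect and substrate wells lacking enzyme for full effect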
Scp1 DSF – binds human Scp-1, shifting its melting temperature; 25% of 1,500 active; thermal shift relative to vanadate control, % at 40 µM; AID 540329; shares compounds with Scp1 inh; Recombinant SCP1, Sypro Orange thermal shift Tm;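 active = substances whose mean melting-temperature shift, as a percentage of the reference inhibitor's shift, reaches about 5.3%, limit read from the data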;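 note: 0% = Tm of DMSO wells and 100% = Tm with sodium orthovanadate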
Beacon interf DR – beacon fluorescence artifact, dose response counter-screen. shares compounds with DNMT1 block. molecular beacon fluorescence, spectral interference counter-screen. IC50, µM. 200 tested, under 10 active; call rule not given here
DNMT1 inh conf – confirmation of human DNMT1 inhibitors; shares compounds with DNMT1 block; DNMT1 molecular beacon HinP1I cleavage, fluorescence; inhibition, % at 10 µM; 8% of 2,300 active;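 active = average inhibition of at least 30% in the single-concentration confirmation test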
Beacon interf – counter-screen for DNMT1 inhibitors: spectral interference. DNMT1 molecular beacon spectral interference counterscreen, fluorescence 485/520. shares compounds with DNMT1 block. 1% of 2,300 active. activation (fluorescence interference), % at 10 µM;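 active = activation of at least 30% at 10 µM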;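 note: DNMT1 catalytic domain with a HinP1I cleavage step and a FAM/dabcyl DNA beacon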
An asterisk follows results filed as active; · = no result given; ! = not active in a repeat.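 Rule for the calls, unless noted: active = inhibition of at least 30% at 20 µM; inactive = the rest.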

SMILES	GRK2 aptamer HTS	DNMT1 block	Scp1 inh	LMPTP inh	SUMO1-SIM PPI	STEP block	Scp-1 conf	MG interference	Scp1 DSF	DNMT1 inh conf	Beacon interf	others
COc1ccccc1OCCOc1ccc(/C=C2/C(=N)N3OC(C)=CC3=NC2=O)cc1OC	20	88*	97*	5	-5	23	68*	-13	-1	19	-6
COc1ccccc1NC(=O)c1cccc(S(=O)(=O)N2CCOCC2)c1	0	-3	-7	0	-3	0	·	·	·	·	·
CC1(CC(=O)N/N=C/c2cc([N+](=O)[O-])c(O)cc2O)OCCO1	8	69*	69*	69*	-14	14	64*	-4	6.1*	2	-3
CC(C)N(C(=O)[C@H]1CC(CC(=O)NCC23CC4CC(CC(C4)C2)C3)C(=O)N2CCc3c([nH]c4ccccc34)[C@]12C)C(C)C (stereo partly drawn)	1	-12	-8	2	0	0	·	·	·	·	·
O=C(NNC(=O)c1cc2cc3ccccc3nc2s1)c1cccc(C(F)(F)F)c1	0	51*	75*	28	0	29	71*	-14	-16	1	4
CCOC(=O)c1ccc(NC(=O)CSc2nc(C)cc(=O)[nH]2)cc1	9	88*	71*	17	7	2	58*	-19	11*	19	3
Cc1cc(C=O)c(C)n1-c1cc(C(=O)O)cc(C(=O)O)c1	0	89*	55*	0	3	12	52*	-18	-16	13	24
COC(=O)c1cc(C(=O)OC)cc(-n2c(C)cc(C=O)c2C)c1	1	-2	-6	0	2	-4	·	·	·	·	·
COc1ccc(S(=O)(=O)N2CCOCC2)cc1NC(=O)c1cccc(-n2cccc2)c1	9	73*	58*	13	23	0	-7	-18	·	0	-5
CC(=O)c1c(C)oc(C)c1CSCc1ccc(C(=O)O)o1	25	78*	65*	19	8	11	56*	-15	-2	6	3
COC(=O)C1=COC(OC2OC(CO)C(O)C(O)C2O)C2C1C=CC2(O)CO (stereo not drawn)	33	90*	58*	6	19	14	34*	-11	-6	3	-1
Clc1ccc(-c2ccc(-c3nn4c(-c5ccco5)nnc4s3)o2)cc1	0	78*	77*	26	30	5	50*	-11	-1	2	-1
Cc1cccc(C(=O)N=c2c(C#N)cc3c(=O)n4cccc(C)c4nc3n2Cc2ccco2)c1	13	51*!	85*!	36	51*!	6	46*	-11	15*	2	0
c1ccc(-c2nn3c(-c4ccco4)nnc3s2)nc1	3	0	4	1	17	6	·	·	·	·	·
COC(=O)C1=CO[C@@H](O[C@@H]2OC(CO)[C@@H](O)[C@@H](O)[C@@H]2O)C2C1CC[C@]2(C)O (stereo partly drawn)	2	-2	4	0	1	-4	·	·	·	·	·
COc1ccc(CC(=O)Nc2ccccc2C(F)(F)F)cc1S(=O)(=O)N1CCOCC1	·	0	·	-1	1	-2	·	·	·	·	·
CC(C)C[C@H]1CN(CCCC[C@H]2CNC(=O)C(=O)N2CC2CCCCC2)C(=O)C(=O)N1CC1CCCCC1	·	·	·	-1	0	·	·	·	·	·	·
Cc1ccccc1NC(=O)Cn1nnc(C(=O)NCc2ccco2)c1N	0	-1	-3	-2	-1	4	·	·	·	·	·
O=c1[nH]n2c(=O)c3c([nH]c2c1N=Nc1cccc(C(F)(F)F)c1)CCCC3	1	5	0	2	15	8	·	·	·	·	·
C=CCOc1ccc(C[C@H](N)C(=O)NC[C@H]2O[C@@H](n3cc(C)c(=O)[nH]c3=O)C[C@@H]2O)cc1	·	-1	·	-1	3	-1	·	·	·	·	·
CSCC[C@H](NS(=O)(=O)c1ccc(C(C)=O)cc1)c1nnc2ccccn12	3	55*	61*	3	0	55*	64*	-4	-13	6	0
Cc1cc(=O)[nH]c(SCC(=O)Nc2ccc(C(=O)O)cc2)n1	1	1	-2	0	1	-1	·	·	·	·	·
Cc1ccccc1NC(=O)Cn1nnc(S(=O)(=O)c2ccc(C(C)(C)C)cc2)c1N	0	61*	106*	48	10	21	76*	-19	-29	-1	2
CC1OC(CCc2cccc(Cl)c2)Cc2[nH][nH]c(=O)c21 (stereo not drawn)	·	·	·	-1	0	·	·	·	·	·	·
Cc1cccn2c(=O)c3cc(C#N)c(=NC(=O)c4ccco4)n(Cc4ccco4)c3nc12	15	61*	76*	46	7	22	36*	-8	10.0*	0	3
SMILES	GRK2 aptamer HTS	DNMT1 block	Scp1 inh	LMPTP inh	SUMO1-SIM PPI	STEP block	Scp-1 conf	MG interference	Scp1 DSF	DNMT1 inh conf	Beacon interf	others
Cc1cc(NC(=O)CS(=O)c2cn(Cc3cccc(Cl)c3)c3ccccc23)no1 (stereo not drawn)	·	2	·	1	-2	-1	·	·	·	·	·
Brc1ccc(-c2nn3c(-c4ccco4)nnc3s2)o1	2	84*	52*	10	18	17	22	-16	·	3	4
O=c1[nH]n2c(=O)c3c([nH]c2c1N=Nc1cccc(Cl)c1)CCC3	12	94*	78*	46	8	14	59*	-16	27*	5	-1
COc1ccc(-c2csc(NC(=O)CSc3nc(C)nc4sc(C(=O)O)c(C)c34)n2)cc1	1	81*	87*	3	22	0	64*	-13	10*	62*	5	Beacon interf DR=>99
COc1ccc(-c2csc(NC(=O)CSc3nc(C)cs3)n2)cc1	0	-5	-14	-3	4	2	·	·	·	·	·
Cc1ccc(-n2c(C)cc(/C=N/NC(=O)CC3(C)OCCO3)c2C)c(C)c1	0	-9	-4	1	1	-1	·	·	·	·	·

High-throughput results as filed in PubChem BioAssay.
